According to ChEMBL document CHEMBL4431342, “Coumarin derivatives as potential inhibitors of acetylcholinesterase: Synthesis, molecular docking and biological studies” (Bioorg Med Chem, 2016):
Calls of active or inactive are those of the source. The calls are words filed in the database; no cut-off is given here.

Tests used:
[1] = molecular target: T1, Acetylcholinesterase (Mus musculus, UniProt P21836); assay: biochemical; type: tissue-based, LACA, Brain
T1 sequence (P21836 whole entry): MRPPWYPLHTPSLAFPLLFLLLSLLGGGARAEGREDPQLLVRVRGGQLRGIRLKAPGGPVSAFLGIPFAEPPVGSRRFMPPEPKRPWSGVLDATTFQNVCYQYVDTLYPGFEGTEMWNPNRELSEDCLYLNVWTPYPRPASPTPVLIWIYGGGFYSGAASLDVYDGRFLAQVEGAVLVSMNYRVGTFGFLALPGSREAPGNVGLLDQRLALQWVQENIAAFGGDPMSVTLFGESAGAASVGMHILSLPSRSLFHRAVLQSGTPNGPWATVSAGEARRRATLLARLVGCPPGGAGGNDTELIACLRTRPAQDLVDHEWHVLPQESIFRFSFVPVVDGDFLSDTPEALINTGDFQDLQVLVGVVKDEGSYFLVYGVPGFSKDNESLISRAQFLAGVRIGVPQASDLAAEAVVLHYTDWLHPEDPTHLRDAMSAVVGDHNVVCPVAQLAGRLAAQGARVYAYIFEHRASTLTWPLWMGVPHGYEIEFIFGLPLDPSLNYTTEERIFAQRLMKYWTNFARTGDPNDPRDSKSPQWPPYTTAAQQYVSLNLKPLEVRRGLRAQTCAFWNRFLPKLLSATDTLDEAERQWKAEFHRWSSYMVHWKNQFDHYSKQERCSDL

[2] = tested on: Mus musculus; assay: Antiamnesic activity in Albino LACA mouse assessed as decrease in scopolamine-induced increase in escape latency time administered intraperitoneally 5 mins post scopolamine challenge for 35 mins by Morris water maze test; type: functional, organism-based
Method in brief: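 Mice of either sex, 25-35 g, housed in groups of five. […] Water maze: water 30 cm deep at 28 ± 2 °C, 5 days, 90 s maximum per trial, then a 90 s probe trial. Read-out is escape latency; n = 5, mean ± SEM.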

[3] = tested on: Mus musculus; assay: Antiamnesic activity in Albino LACA mouse assessed as scopolamine-induced increase in escape latency time administered intraperitoneally 5 mins post scopolamine challenge for 35 mins by Morris water maze test (reference value: 49.35 +/- 2.21 secs); type: functional
Method in brief: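 LACA albino mice, 25-35 g, either sex, housed five per group. Scopolamine 0.5 mg/kg i.p. or saline given 35 min before training, then vehicle (0.25% CMC suspension) or compound 1 mg/kg i.p. 5 min later. Water maze at 30 cm depth, 28 ± 2 °C, training over 5 days, 90 s maximum per trial, probe trial 90 s. Escape latency recorded, mean of 5 mice.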

Structure (SMILES)	IC50 [1] [µM]	Activity [2]	Time [3] [s]
O=c1cc(OCCCCN2CCN(c3ncccn3)CC2)c2ccccc2o1	34.8	Active	–
O=C(NCCc1ccccc1)Oc1cc(=O)oc2ccccc12	83.4	Active	–
O=c1cc(OCCCN2CCN(c3ncccn3)CC2)c2ccccc2o1	21.6	Active	13.98
O=c1cc(OCCCCN2CCN(c3ccccn3)CC2)c2ccccc2o1	37.5	Active	–
O=c1cc(OCCCN2CCN(c3ccccn3)CC2)c2ccccc2o1	16.1	Active	–
O=c1cc(OCCCCN2CCN(c3ccccc3F)CC2)c2ccccc2o1	29.7	Active	–
O=c1cc(OCCCN2CCN(c3ccccc3)CC2)c2ccccc2o1	2.42	Active	8.05
O=c1cc(OCCCN2CCN(c3ccc(F)cc3)CC2)c2ccccc2o1	9.5	Active	–
COc1ccc(CCNCCCOc2cc(=O)oc3ccccc23)cc1OC	47.1	Active	–
O=c1cc(OCCCN2CCN(c3ccccc3F)CC2)c2ccccc2o1	5.2	Active	11.8
O=c1cc(OCCCCN2CCN(c3ccccc3)CC2)c2ccccc2o1	14.9	Active	–
O=c1cc(OCCCN2CCC(Cc3ccccc3)CC2)c2ccccc2o1	11.4	Active	–
O=C(Oc1cc(=O)oc2ccccc12)N1CCN(c2ccccc2)CC1	74.8	Active	–
O=c1cc(OCCCNCCc2ccccc2)c2ccccc2o1	66.9	Active	–
